Experimental data from different studies.
Each line is one published result; the experiments were not run side by side.
Target: Dual specificity mitogen-activated protein kinase kinase 4 (MAP2K4, Homo sapiens, UniProt P45985)
Sequence (P45985 1-399, as in one of the studies): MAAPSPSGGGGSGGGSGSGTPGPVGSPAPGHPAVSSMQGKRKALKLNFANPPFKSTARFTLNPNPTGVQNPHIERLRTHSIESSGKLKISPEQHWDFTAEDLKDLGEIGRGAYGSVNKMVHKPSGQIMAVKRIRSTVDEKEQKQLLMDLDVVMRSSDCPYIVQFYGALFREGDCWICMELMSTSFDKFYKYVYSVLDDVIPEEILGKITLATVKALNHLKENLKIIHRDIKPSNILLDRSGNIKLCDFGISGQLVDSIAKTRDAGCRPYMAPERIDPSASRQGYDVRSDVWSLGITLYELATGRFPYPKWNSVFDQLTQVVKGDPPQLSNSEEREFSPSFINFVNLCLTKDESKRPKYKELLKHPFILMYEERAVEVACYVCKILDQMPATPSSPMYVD

| Compound | observed | method | tested at | remaining binding [%] |
| --- | --- | --- | --- | --- |
| O=C(Nc1c[nH]nc1C(=O)NC1CCNCC1)c1cc(F)cc(F)c1 | binding | competition with immobilised ligand | 1 µM | 94 |
| COc1cnc(Nc2cccc(S(N)(=O)=O)c2)nc1N1CCN(c2ccccc2)C(=O)C1 | binding | competition with immobilised ligand | 1 µM | 71 |
| CC1=C(C#N)C(c2ccc3c(c2)c(NC(=O)c2ccccc2C)nn3C)C(C#N)=C(C)N1 | cell-free assay | competition with immobilised ligand | 1 µM | 79 |
| Nc1ncc2c(n1)-c1c([nH]c3ccc(C#CC4CC4)cc13)CCCC2 | binding | competition with immobilised ligand | 1 µM | 24 |
| O=C(NCCCN1CCOCC1)c1ccc(Nc2nccc(-c3cc4ccccc4s3)n2)cc1 | binding | competition with immobilised ligand | 1 µM | 69 |
| COc1cnc(Nc2cccc(S(N)(=O)=O)c2)nc1N1CCN(c2ccccc2)CC1 | binding | competition with immobilised ligand | 1 µM | 99 |
| CN(c1nccc(-c2cnn3ncccc23)n1)C1CC1 | binding |  | 1 µM | 100 |
| CS(=O)(=O)N1CCCC(NC(=O)[C@H](CCC2CCCCC2)NC(=O)c2ccc(CNC(=O)c3cnc4ccccn34)cc2)C1 (stereo partly drawn) | cell-free assay | competition with immobilised ligand | 0.1 µM | 100 |
| CN(C)c1ncc(F)c(-c2cnn3ncccc23)n1 | binding |  | 1 µM | 100 |
| O=C(c1ccc(Nc2nccc(-c3cc4ccccc4s3)n2)cc1)N1CCC(N2CCCC2)CC1 | binding | competition with immobilised ligand | 1 µM | 78 |
| O=C1CCc2cc(Nc3cc(OC4CCOCC4)c([N+](=O)[O-])cc3Cl)ccc2N1 | cell-free assay | competition with immobilised ligand | 1 µM | 100 |
| FC(F)(F)Oc1cccc(-c2cnc3ccc(-c4ccncc4)nn23)c1 | cell-free assay | competition with immobilised ligand | 5 µM | 69 |
| COc1ccnn2ncc(-c3ccnc(N(C)C)n3)c12 | binding |  | 1 µM | 100 |
| O=C(c1ccc(Nc2ncc(Cl)c(-c3ccc(Cl)s3)n2)cc1)N1CCC(N2CCCC2)CC1 | binding | competition with immobilised ligand | 1 µM | 42 |
| c1cncc(-c2cccc(Nc3nccc(NC4CCCCC4)n3)c2)c1 | binding | competition with immobilised ligand | 10 µM | 64 |
| CN(C)c1nccc(-c2cnc3ncccn23)n1 | binding |  | 1 µM | 84 |
| Cc1nc(C2CCN(C(=O)c3ccc(OC(F)(F)F)cc3N)CC2)c2ncc(N3CCN(C)CC3)cc2n1 | cell-free assay | competition with immobilised ligand | 1 µM | 100 |
| N[C@@H]1CCN(c2nccc(-c3cnn4ncccc34)n2)C1 | binding |  | 1 µM | 99 |
| CC(=O)N1CCC(c2ccc(C(=O)NC3=NCCN3)cc2C(F)(F)F)CC1 | cell-free assay | competition with immobilised ligand | 1 µM | 100 |
| CC1CCCN1c1nccc(-c2cnn3ncccc23)n1 (stereo not drawn) | binding |  | 1 µM | 100 |
| Cc1cc(C)c(-n2ccn3nc(-c4cccnc4)cc23)cc1NC(=O)c1cc(C#N)cc(S(F)(F)(F)(F)F)c1 | cell-free assay | competition with immobilised ligand | 0.1 µM | 74.7 |
